Experimental data reported in ChEMBL document CHEMBL4145441, “Discovery of N-(5-((5-chloro-4-((2-(isopropylsulfonyl)phenyl)amino)pyrimidin-2-yl)amino)-4-methoxy-2-(4-methyl-1,4-diazepan-1-yl)phenyl)acrylamide (CHMFL-ALK/EGFR-050) as a potent ALK/EGFR dual kinase inhibitor capable of overcoming a variety of ALK/EGFR associated drug resistant mutants in NSCLC” (Eur J Med Chem, 2017).
Activity calls are given as the source filed them. No cut-off for these calls is given here.

Experiments:
[1] = Half life in Sprague-Dawley rat at 10 mg/kg, po; format: ADME, organism-based; details: in vivo
In short: (§1)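 Rats dosed once intravenously at 1 mg/kg or orally at 10 mg/kg. Plasma exposure parameters derived: AUC0-t, AUC0-∞, MRT(0-t), Cmax, Tmax, T1/2 and oral bioavailability (F%). Values reported as mean ± spread.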

[2] = molecular target: T1, Epidermal growth factor receptor (Homo sapiens, UniProt P00533); assay: Inhibition of EGFR phosphorylation at Y1068 in human PC9 cells at 30 nM after 4 hrs by immunoblotting method; format: cell-based
Mus musculus = assay: Toxicity in nu/nu mouse xenografted with human NCI-H3122 cells assessed as change in body weight at 10 to 40 mg/kg, po qd administered for 28 days; format: organism-based; details: in vivo, 672 h
A549 = assay: Antiproliferative activity against human A549 cells harboring wild-type EGFR after 72 hrs by CellTiter-Glo assay; format: functional; details: A549, 72 h
[3] = molecular target: T2, ALK tyrosine kinase receptor (Homo sapiens, UniProt Q9UM73); assay: Inhibition of recombinant human wild-type GST-tagged ALK expressed in Baculovirus expression system using Tyr 1 peptide as substrate after 1 hr by Z-LYTE assay
NCI-H2122 = assay: Antiproliferative activity against human NCI-H2122 cells harboring wild-type EGFR after 72 hrs by CellTiter-Glo assay; format: functional; details: NCI-H2122, 72 h
PC-9 [4] = assay: Antiproliferative activity against human PC9 cells harboring EGFR del19 mutant after 72 hrs by CellTiter-Glo assay; format: functional; details: PC-9, 72 h
[5] = AUC (0 to t) in Sprague-Dawley rat at 10 mg/kg, po; format: ADME, organism-based; details: in vivo; in short: as §1
[6] = system: Epidermal growth factor receptor (Homo sapiens), P00533 [T790M]; assay: Inhibition of TEL-fused EGFR T790M mutant (unknown origin) expressed in mouse BAF3 cells assessed as decrease in cell proliferation after 72 hrs by CellTiter-Glo assay; format: cell-based
[7] = Tmax in Sprague-Dawley rat at 1 mg/kg, iv; format: ADME, organism-based; details: in vivo
In short: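 Pharmacokinetics in rats given a single dose either intravenously at 1 mg/kg or orally at 10 mg/kg. Plasma parameters derived include AUC0-t, AUC0-∞, MRT(0-t), Cmax, Tmax, T1/2 and oral F (%).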

[8] = Antiproliferative activity against CHO cells after 72 hrs by CellTiter-Glo assay; format: cell-based, Cricetulus griseus; details: chinese hamster
[9] = molecular target: T1, Epidermal growth factor receptor; assay: Inhibition of EGFR in human NCI-H1975 cells assessed as inhibition of ERK-1/2 phosphorylation at Thr202/Tyr204 residues at 30 nM after 4 hrs by immunoblotting method; format: cell-based
NCI-H3122 [10] = assay: Antitumor activity against human NCI-H3122 cells xenografted in po dosed nu/nu mouse assessed as tumor growth inhibition administered for 28 days; format: functional, organism-based
NCI-H2228 = assay: Antiproliferative activity against human NCI-H2228 cells harboring EML4-fused ALK varian3 after 72 hrs by CellTiter-Glo assay; format: functional; details: NCI-H2228, 72 h
[11] = molecular target: T2, ALK tyrosine kinase receptor
Target sequence in this assay (Q9UM73 19-1620 limits assumed): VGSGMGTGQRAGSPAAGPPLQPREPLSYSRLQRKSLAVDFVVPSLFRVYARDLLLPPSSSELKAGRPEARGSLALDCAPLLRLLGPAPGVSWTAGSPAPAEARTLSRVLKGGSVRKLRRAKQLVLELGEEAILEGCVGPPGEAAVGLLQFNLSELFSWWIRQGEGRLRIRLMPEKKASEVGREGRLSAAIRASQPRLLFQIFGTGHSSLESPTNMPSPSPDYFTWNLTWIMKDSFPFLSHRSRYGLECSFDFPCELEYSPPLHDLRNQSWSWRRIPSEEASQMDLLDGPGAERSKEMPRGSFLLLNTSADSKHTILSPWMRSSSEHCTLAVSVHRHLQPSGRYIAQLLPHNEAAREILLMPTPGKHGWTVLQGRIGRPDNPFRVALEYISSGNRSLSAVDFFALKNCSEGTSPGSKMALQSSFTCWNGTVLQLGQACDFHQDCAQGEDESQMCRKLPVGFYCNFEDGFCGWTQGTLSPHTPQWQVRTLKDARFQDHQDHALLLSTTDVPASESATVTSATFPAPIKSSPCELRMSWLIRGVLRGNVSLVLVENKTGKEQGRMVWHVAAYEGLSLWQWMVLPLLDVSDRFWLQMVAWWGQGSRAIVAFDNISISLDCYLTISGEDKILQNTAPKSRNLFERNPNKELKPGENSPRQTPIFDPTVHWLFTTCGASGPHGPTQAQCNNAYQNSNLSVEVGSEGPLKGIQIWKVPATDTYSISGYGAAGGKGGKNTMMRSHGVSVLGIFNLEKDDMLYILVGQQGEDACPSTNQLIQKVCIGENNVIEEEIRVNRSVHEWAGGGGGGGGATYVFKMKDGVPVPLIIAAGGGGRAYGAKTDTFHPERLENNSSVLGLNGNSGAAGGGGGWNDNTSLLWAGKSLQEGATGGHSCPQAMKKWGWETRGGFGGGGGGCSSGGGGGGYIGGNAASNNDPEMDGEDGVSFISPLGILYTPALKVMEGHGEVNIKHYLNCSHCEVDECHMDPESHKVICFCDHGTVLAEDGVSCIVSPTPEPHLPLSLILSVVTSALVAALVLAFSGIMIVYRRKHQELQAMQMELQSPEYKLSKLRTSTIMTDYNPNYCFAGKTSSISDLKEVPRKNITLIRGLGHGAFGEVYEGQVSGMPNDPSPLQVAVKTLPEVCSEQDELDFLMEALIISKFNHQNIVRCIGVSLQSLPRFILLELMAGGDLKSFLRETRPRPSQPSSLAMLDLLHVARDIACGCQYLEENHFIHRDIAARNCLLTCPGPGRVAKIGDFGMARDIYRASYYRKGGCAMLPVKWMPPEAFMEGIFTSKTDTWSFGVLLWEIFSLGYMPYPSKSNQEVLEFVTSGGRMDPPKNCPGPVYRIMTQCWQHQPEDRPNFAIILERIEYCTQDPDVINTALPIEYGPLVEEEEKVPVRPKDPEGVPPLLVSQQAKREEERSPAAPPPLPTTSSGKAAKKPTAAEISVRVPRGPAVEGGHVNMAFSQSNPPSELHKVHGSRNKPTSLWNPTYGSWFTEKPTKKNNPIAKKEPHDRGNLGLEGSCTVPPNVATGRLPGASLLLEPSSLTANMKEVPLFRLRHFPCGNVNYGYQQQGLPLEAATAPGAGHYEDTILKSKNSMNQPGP

[12] = Cmax in Sprague-Dawley rat at 10 mg/kg, po; format: ADME, organism-based; parameters: dose 10 mg/kg, route oral; details: in vivo; in short: as §1
NCI-H1975 [13] = assay: Antitumor activity against human NCI-H1975 cells xenografted in nu/nu mouse assessed as tumor growth inhibition at 40 mg/kg, po qd administered for 21 days; details: 504 h, read-out: TGI
[14] = system: ALK tyrosine kinase receptor (Homo sapiens), Q9UM73 [C1156Y]
NCI-H3122 [15] = assay: Antitumor activity against human NCI-H3122 cells xenografted in nu/nu mouse assessed as tumor growth inhibition at 20 mg/kg, po qd administered for 28 days; format: functional; details: 672 h, read-out: TGI
NCI-H1975 [16] = assay: Antiproliferative activity against human NCI-H1975 cells harboring EGFR L858R/T790M mutant after 72 hrs by CellTiter-Glo assay; format: functional; details: NCI-H1975, 72 h
In short: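 Antiproliferative GI50 against H1975 and H3122 cells; each GI50 value obtained from triplicate testing.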

[17] = molecular target: ALK tyrosine kinase receptor (Homo sapiens, UniProt Q9UM73, F1174L); assay: Inhibition of recombinant human N-terminal GST/His6-fused ALK F1174L mutant expressed in Sf9 insect cells using Tyr 1 peptide as substrate after 1 hr by Z-LYTE assay
PC-9 [18] = assay: Induction of apoptosis in human PC9 cells assessed as increase in cleaved PARP expression level at 300 nM to 1 uM after 24 hrs by Western blot method; format: functional, cell-based
NCI-H3122 [19] = assay: Antitumor activity against human NCI-H3122 cells xenografted in nu/nu mouse assessed as tumor growth inhibition at 10 mg/kg, po qd administered for 28 days; format: functional; details: 672 h, read-out: TGI
NCI-H3122 [20] = assay: Antitumor activity against human NCI-H3122 cells xenografted in po dosed nu/nu mouse assessed as decrease in cell proliferation administered for 28 days by Ki67 staining-based immunohistochemical analysis; format: functional, organism-based
[21] = system: ALK tyrosine kinase receptor (Homo sapiens), Q9UM73 [F1174L]
NCI-H3122 [22] = assay: Induction of apoptosis in human NCI-H3122 cells assessed as increase in cleaved caspase-3 expression level at 300 nM after 24 hrs by Western blot method; format: functional, cell-based
[23] = molecular target: ALK tyrosine kinase receptor (Homo sapiens, UniProt Q9UM73, L1196M); assay: Inhibition of recombinant human N-terminal GST/His6-fused ALK L1196M mutant expressed in Sf9 insect cells using Tyr 1 peptide as substrate after 1 hr by Z-LYTE assay
Chain of ALK tyrosine kinase receptor (Homo sapiens, UniProt Q9UM73, L1196M) (Q9UM73 19-1620 L1196M limits assumed): as the sequence (Q9UM73 19-1620 limits assumed) above, with L1178M counted along it

T1 sequence (P00533 whole entry): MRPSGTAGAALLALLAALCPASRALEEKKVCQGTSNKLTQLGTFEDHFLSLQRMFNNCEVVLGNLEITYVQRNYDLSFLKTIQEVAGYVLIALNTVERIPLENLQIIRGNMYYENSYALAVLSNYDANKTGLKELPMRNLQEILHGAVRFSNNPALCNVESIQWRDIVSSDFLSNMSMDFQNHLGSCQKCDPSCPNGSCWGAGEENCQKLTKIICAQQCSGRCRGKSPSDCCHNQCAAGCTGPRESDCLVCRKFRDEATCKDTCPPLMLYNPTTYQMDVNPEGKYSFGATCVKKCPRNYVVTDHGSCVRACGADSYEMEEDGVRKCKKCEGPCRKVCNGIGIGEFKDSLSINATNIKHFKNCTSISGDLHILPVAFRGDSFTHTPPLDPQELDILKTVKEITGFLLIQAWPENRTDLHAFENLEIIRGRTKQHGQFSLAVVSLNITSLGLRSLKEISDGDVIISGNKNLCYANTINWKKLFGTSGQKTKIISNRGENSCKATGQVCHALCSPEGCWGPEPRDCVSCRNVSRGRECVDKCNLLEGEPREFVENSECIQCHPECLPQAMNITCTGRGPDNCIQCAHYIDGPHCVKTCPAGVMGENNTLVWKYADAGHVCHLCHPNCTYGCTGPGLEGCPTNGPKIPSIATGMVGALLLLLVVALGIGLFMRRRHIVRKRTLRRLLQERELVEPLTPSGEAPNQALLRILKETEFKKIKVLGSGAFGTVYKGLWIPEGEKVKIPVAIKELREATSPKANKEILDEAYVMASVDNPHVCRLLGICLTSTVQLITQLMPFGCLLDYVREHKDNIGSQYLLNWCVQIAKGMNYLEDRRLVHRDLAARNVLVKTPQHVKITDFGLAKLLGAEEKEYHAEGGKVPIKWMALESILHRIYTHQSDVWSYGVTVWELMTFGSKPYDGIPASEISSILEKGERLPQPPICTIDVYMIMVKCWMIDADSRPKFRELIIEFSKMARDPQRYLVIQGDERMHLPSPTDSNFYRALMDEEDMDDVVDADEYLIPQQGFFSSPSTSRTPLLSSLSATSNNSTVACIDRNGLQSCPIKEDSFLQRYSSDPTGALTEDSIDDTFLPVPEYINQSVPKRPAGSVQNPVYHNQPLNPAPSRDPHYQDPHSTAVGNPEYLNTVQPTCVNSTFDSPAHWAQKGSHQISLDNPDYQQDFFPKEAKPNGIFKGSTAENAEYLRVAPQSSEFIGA
Chain of Epidermal growth factor receptor (Homo sapiens), P00533 [T790M] (P00533 whole entry T790M, the tested form may be a part): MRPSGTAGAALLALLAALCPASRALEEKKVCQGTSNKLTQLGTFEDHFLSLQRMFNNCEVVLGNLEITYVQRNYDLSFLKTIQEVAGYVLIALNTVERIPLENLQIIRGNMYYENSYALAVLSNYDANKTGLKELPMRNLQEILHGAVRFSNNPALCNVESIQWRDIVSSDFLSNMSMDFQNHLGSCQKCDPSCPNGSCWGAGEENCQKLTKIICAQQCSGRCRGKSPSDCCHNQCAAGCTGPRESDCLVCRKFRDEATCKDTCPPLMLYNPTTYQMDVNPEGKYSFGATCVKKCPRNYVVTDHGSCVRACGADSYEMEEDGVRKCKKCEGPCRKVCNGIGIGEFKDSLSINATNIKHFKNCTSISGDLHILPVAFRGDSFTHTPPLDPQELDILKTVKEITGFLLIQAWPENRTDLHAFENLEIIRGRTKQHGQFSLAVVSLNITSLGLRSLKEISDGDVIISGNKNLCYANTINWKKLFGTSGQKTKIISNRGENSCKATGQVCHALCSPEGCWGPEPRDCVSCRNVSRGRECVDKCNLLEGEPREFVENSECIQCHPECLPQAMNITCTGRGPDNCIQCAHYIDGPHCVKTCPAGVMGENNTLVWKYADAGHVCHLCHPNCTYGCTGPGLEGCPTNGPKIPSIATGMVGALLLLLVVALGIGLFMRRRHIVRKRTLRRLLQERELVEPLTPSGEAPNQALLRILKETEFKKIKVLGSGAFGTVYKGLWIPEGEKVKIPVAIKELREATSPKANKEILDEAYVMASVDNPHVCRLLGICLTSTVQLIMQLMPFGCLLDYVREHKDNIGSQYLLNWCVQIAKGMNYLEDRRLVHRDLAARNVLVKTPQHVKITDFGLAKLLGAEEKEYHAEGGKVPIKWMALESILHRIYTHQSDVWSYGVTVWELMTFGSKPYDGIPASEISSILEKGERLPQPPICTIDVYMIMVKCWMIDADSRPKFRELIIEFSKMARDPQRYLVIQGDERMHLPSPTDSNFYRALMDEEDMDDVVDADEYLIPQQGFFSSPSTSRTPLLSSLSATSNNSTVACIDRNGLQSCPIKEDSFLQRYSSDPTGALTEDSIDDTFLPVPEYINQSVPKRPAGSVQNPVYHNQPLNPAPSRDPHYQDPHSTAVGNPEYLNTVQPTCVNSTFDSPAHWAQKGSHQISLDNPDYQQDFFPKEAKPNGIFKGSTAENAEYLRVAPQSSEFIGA
Chain of ALK tyrosine kinase receptor (Homo sapiens, UniProt Q9UM73, F1174L) (Q9UM73 19-1620 F1174L limits assumed): as the sequence (Q9UM73 19-1620 limits assumed) above, with F1156L counted along it

In the case of `C=CC(=O)Nc1cc(Nc2ncc(Cl)c(Nc3ccccc3S(=O)(=O)C(C)C)n2)c(OC)cc1N1CCCN(C)CC1`, the half-life [1] is reported as 105 min, the inhibition [2] is reported as “Active” and the Activity (Mus musculus) is reported as “Non-Toxic”. For the same compound, the GI50 (A549) was 5600 nM, the IC50 [3] was 9.8 nM and the GI50 (NCI-H2122) was 1800 nM. It also gave a GI50 (PC-9 [4]) of 15 nM, an AUC(0-t) [5] of 1140 ng·h/mL and a GI50 [6] of 8 nM. For the same compound, the Tmax [7] was 1.02 min, the GI50 at 72 h [8] was 1800 nM and the inhibition [9] was “Active”. The TGI (NCI-H3122 [10]) was “Dose-dependent effect”, the GI50 (NCI-H2228) was 28 nM and the GI50 [11] was 1 nM. The Cmax [12] was 283 ng/mL, the inhibition in vivo at 40 mg/kg (NCI-H1975 [13]) was 99% and the GI50 [14] was 6.9 nM. For the same compound, the inhibition in vivo at 20 mg/kg (NCI-H3122 [15]) was 68.3%, the GI50 (NCI-H1975 [16]) was 15 nM and the IC50 [17] was 0.92 nM. For the same compound, the Activity (PC-9 [18]) was “Active”, the inhibition in vivo at 10 mg/kg (NCI-H3122 [19]) was 10.8% and the Activity (NCI-H3122 [20]) was “Dose-dependent effect”. The GI50 [21] was 29 nM, the Activity (NCI-H3122 [22]) was “Active” and the IC50 [23] was 0.59 nM.
